Converted amounts (≈) assume the structure as drawn.
System: Escherichia coli
Test: Antibacterial activity against Escherichia coli NCIM 2065 after 18 hrs by disc diffusion method
Type: functional
Settings: not given
Procedure, shortened: (§1)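 Modified Kirby-Bauer disc diffusion. Plates inoculated with spore suspension (about 6 × 10⁴ spores mL^-1). Sterile 6 mm paper discs carried test samples at 10 mg mL^-1; ciprofloxacin disc as reference, DMF disc as negative control. Plates held 18 h at 37 °C. Inhibition zone diameters (mm) averaged over triplicate sets.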

Structure (SMILES)	inhibition zone (IZ)
COC(=O)[C@H](C)NC(=O)[C@@H]1CCCN1C(=O)c1cc(-c2nc3ccc([N+](=O)[O-])cc3[nH]2)ccc1O	18 mm
COC(=O)[C@H](Cc1ccccc1)NC(=O)[C@@H]1CCCN1C(=O)[C@@H]1CCCN1C(=O)c1ccc(-c2nc3cc(C)c(C)cc3[nH]2)cc1	16 mm

System: Candida albicans
Test: Antifungal activity against Candida albicans MUCC 29 after 48 hrs by disc diffusion method
Type: functional
Settings: not given
Procedure, shortened: (§2)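 Agar well diffusion on plates inoculated with spore suspension in normal saline from cultures on Sabouraud's broth. Wells punched and loaded with test samples or griseofulvin at 10 mg mL^-1, with DMSO as negative control. Incubated 48 h at 37 °C.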

Structure (SMILES)	inhibition zone (IZ)
COC(=O)[C@H](C)NC(=O)[C@@H]1CCCN1C(=O)c1cc(-c2nc3ccc([N+](=O)[O-])cc3[nH]2)ccc1O	22 mm
COC(=O)[C@H](Cc1ccccc1)NC(=O)[C@@H]1CCCN1C(=O)[C@@H]1CCCN1C(=O)c1ccc(-c2nc3cc(C)c(C)cc3[nH]2)cc1	16 mm

System: Escherichia coli
Test: Antibacterial activity against Escherichia coli NCIM 2065 after 18 hrs by tube dilution method
Type: functional
Settings: NCIM 2065, 18 h

Structure (SMILES)	MIC
COC(=O)[C@H](C)NC(=O)[C@@H]1CCCN1C(=O)c1cc(-c2nc3ccc([N+](=O)[O-])cc3[nH]2)ccc1O	12.5 µg/mL (≈ 26 µM)
COC(=O)[C@H](Cc1ccccc1)NC(=O)[C@@H]1CCCN1C(=O)[C@@H]1CCCN1C(=O)c1ccc(-c2nc3cc(C)c(C)cc3[nH]2)cc1	25 µg/mL (≈ 40.2 µM)

System: Staphylococcus aureus
Test: Antibacterial activity against Staphylococcus aureus NCIM 2079 after 18 hrs by tube dilution method
Type: functional
Settings: NCIM 2079, 18 h
Procedure, shortened: (§3)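 Tube dilution MIC. Stock diluted in sterile broth to seven concentrations from 200 to 3.1 […]. Each tube inoculated with one loopful of test bacterium and incubated 18 h at 37 °C. MIC read from presence or absence of growth.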

Structure (SMILES)	MIC
COC(=O)[C@H](C)NC(=O)[C@@H]1CCCN1C(=O)c1cc(-c2nc3ccc([N+](=O)[O-])cc3[nH]2)ccc1O	25 µg/mL (≈ 51.9 µM)
COC(=O)[C@H](Cc1ccccc1)NC(=O)[C@@H]1CCCN1C(=O)[C@@H]1CCCN1C(=O)c1ccc(-c2nc3cc(C)c(C)cc3[nH]2)cc1	25 µg/mL (≈ 40.2 µM)

System: Pontoscolex corethrurus
Test: Anthelmintic activity against Pontoscolex corethrurus ICARBC 408 assessed as mean death time
Type: functional
Settings: not given
Procedure, shortened: (§4)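 Earthworms exposed to test suspensions at 2 mg mL−1, prepared by triturating compound with Tween 80 (0.5%) and distilled water, stirring 30 min, then diluting to 0.2% w/v. Mebendazole suspension was made the same way. Death was confirmed by moving worms into 50 °C warm water and looking for movement. Mean death time (min) taken from triplicate sets.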

Structure (SMILES)	Time
COC(=O)[C@H](C)NC(=O)[C@@H]1CCCN1C(=O)c1cc(-c2nc3ccc([N+](=O)[O-])cc3[nH]2)ccc1O	43.76 min
COC(=O)[C@H](Cc1ccccc1)NC(=O)[C@@H]1CCCN1C(=O)[C@@H]1CCCN1C(=O)c1ccc(-c2nc3cc(C)c(C)cc3[nH]2)cc1	72.24 min

System: Microsporum audouinii
Test: Antifungal activity against Microsporum audouinii MUCC 545 after 48 hrs by tube dilution method
Type: functional
Settings: not given
Procedure, shortened: (§5)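 Tube dilution MIC as for bacteria (seven concentrations, 200–3.1 […]), with DMSO in place of DMF. Tubes inoculated with fungal culture and incubated 48 h at 37 °C. MIC read from presence or absence of growth.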

Structure (SMILES)	MIC
COC(=O)[C@H](C)NC(=O)[C@@H]1CCCN1C(=O)c1cc(-c2nc3ccc([N+](=O)[O-])cc3[nH]2)ccc1O	6 µg/mL (≈ 12.5 µM)
COC(=O)[C@H](Cc1ccccc1)NC(=O)[C@@H]1CCCN1C(=O)[C@@H]1CCCN1C(=O)c1ccc(-c2nc3cc(C)c(C)cc3[nH]2)cc1	25 µg/mL (≈ 40.2 µM)

System: Staphylococcus aureus
Test: Antibacterial activity against Staphylococcus aureus NCIM 2079 after 18 hrs by disc diffusion method
Type: functional
Settings: not given
Procedure, shortened: as §1

Structure (SMILES)	inhibition zone (IZ)
COC(=O)[C@H](C)NC(=O)[C@@H]1CCCN1C(=O)c1cc(-c2nc3ccc([N+](=O)[O-])cc3[nH]2)ccc1O	9 mm
COC(=O)[C@H](Cc1ccccc1)NC(=O)[C@@H]1CCCN1C(=O)[C@@H]1CCCN1C(=O)c1ccc(-c2nc3cc(C)c(C)cc3[nH]2)cc1	8 mm

System: Trichophyton benhamiae
Test: Antifungal activity against Trichophyton mentagrophytes MUCC 665 after 48 hrs by tube dilution method
Type: functional, Arthroderma benhamiae
Settings: not given
Procedure, shortened: as §5

Structure (SMILES)	MIC
COC(=O)[C@H](C)NC(=O)[C@@H]1CCCN1C(=O)c1cc(-c2nc3ccc([N+](=O)[O-])cc3[nH]2)ccc1O	6 µg/mL (≈ 12.5 µM)
COC(=O)[C@H](Cc1ccccc1)NC(=O)[C@@H]1CCCN1C(=O)[C@@H]1CCCN1C(=O)c1ccc(-c2nc3cc(C)c(C)cc3[nH]2)cc1	6 µg/mL (≈ 9.65 µM)

System: Pontoscolex corethrurus
Test: Anthelmintic activity against Pontoscolex corethrurus ICARBC 408 assessed as mean paralyzing time
Type: functional
Settings: not given
Procedure, shortened: (§6)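 Earthworms exposed to test suspensions at 2 mg mL^-1 (0.2% w/v), made by triturating compound with Tween 80 (0.5%) and distilled water, then mechanically stirred 30 min. Mebendazole suspension prepared alike as reference. Paralysis and death times recorded; death confirmed by no movement in 50 °C water. Means from triplicate sets.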

Structure (SMILES)	Time
COC(=O)[C@H](C)NC(=O)[C@@H]1CCCN1C(=O)c1cc(-c2nc3ccc([N+](=O)[O-])cc3[nH]2)ccc1O	31.98 min
COC(=O)[C@H](Cc1ccccc1)NC(=O)[C@@H]1CCCN1C(=O)[C@@H]1CCCN1C(=O)c1ccc(-c2nc3cc(C)c(C)cc3[nH]2)cc1	49.35 min

System: Trichophyton benhamiae
Test: Antifungal activity against Trichophyton mentagrophytes MUCC 665 after 48 hrs by disc diffusion method
Type: functional, Arthroderma benhamiae
Settings: not given
Procedure, shortened: as §2

Structure (SMILES)	inhibition zone (IZ)
COC(=O)[C@H](C)NC(=O)[C@@H]1CCCN1C(=O)c1cc(-c2nc3ccc([N+](=O)[O-])cc3[nH]2)ccc1O	17 mm
COC(=O)[C@H](Cc1ccccc1)NC(=O)[C@@H]1CCCN1C(=O)[C@@H]1CCCN1C(=O)c1ccc(-c2nc3cc(C)c(C)cc3[nH]2)cc1	13 mm

System: not listed separately
Test: Anthelmintic activity against Megascoplex konkanensis ICARBC 211 assessed as mean paralyzing time
Type: functional
Settings: not given
Procedure, shortened: as §6

Structure (SMILES)	TIME
COC(=O)[C@H](C)NC(=O)[C@@H]1CCCN1C(=O)c1cc(-c2nc3ccc([N+](=O)[O-])cc3[nH]2)ccc1O	0.438 h
COC(=O)[C@H](Cc1ccccc1)NC(=O)[C@@H]1CCCN1C(=O)[C@@H]1CCCN1C(=O)c1ccc(-c2nc3cc(C)c(C)cc3[nH]2)cc1	0.613 h

System: Eudrilus
Test: Anthelmintic activity against Eudrilus sp. assessed as mean paralyzing time
Type: functional
Settings: not given
Procedure, shortened: as §6

Structure (SMILES)	Time
COC(=O)[C@H](C)NC(=O)[C@@H]1CCCN1C(=O)c1cc(-c2nc3ccc([N+](=O)[O-])cc3[nH]2)ccc1O	27.23 min
COC(=O)[C@H](Cc1ccccc1)NC(=O)[C@@H]1CCCN1C(=O)[C@@H]1CCCN1C(=O)c1ccc(-c2nc3cc(C)c(C)cc3[nH]2)cc1	32.82 min

System: Pseudomonas aeruginosa
Test: Antibacterial activity against Pseudomonas aeruginosa NCIM 2034 after 18 hrs by tube dilution method
Type: functional
Settings: NCIM 2034, 18 h
Procedure, shortened: as §3

Structure (SMILES)	MIC
COC(=O)[C@H](C)NC(=O)[C@@H]1CCCN1C(=O)c1cc(-c2nc3ccc([N+](=O)[O-])cc3[nH]2)ccc1O	6 µg/mL (≈ 12.5 µM)
COC(=O)[C@H](Cc1ccccc1)NC(=O)[C@@H]1CCCN1C(=O)[C@@H]1CCCN1C(=O)c1ccc(-c2nc3cc(C)c(C)cc3[nH]2)cc1	6 µg/mL (≈ 9.65 µM)

System: Aspergillus niger
Test: Antifungal activity against Aspergillus niger MUCC 177 after 48 hrs by disc diffusion method
Type: functional
Settings: not given
Procedure, shortened: as §2

Structure (SMILES)	inhibition zone (IZ)
COC(=O)[C@H](C)NC(=O)[C@@H]1CCCN1C(=O)c1cc(-c2nc3ccc([N+](=O)[O-])cc3[nH]2)ccc1O	16 mm
COC(=O)[C@H](Cc1ccccc1)NC(=O)[C@@H]1CCCN1C(=O)[C@@H]1CCCN1C(=O)c1ccc(-c2nc3cc(C)c(C)cc3[nH]2)cc1	14 mm

System: not listed separately
Test: Anthelmintic activity against Megascoplex konkanensis ICARBC 211 assessed as mean death time
Type: functional
Settings: not given
Procedure, shortened: as §6

Structure (SMILES)	TIME
COC(=O)[C@H](C)NC(=O)[C@@H]1CCCN1C(=O)c1cc(-c2nc3ccc([N+](=O)[O-])cc3[nH]2)ccc1O	0.587 h
COC(=O)[C@H](Cc1ccccc1)NC(=O)[C@@H]1CCCN1C(=O)[C@@H]1CCCN1C(=O)c1ccc(-c2nc3cc(C)c(C)cc3[nH]2)cc1	1.04 h

System: Microsporum audouinii
Test: Antifungal activity against Microsporum audouinii MUCC 545 after 48 hrs by disc diffusion method
Type: functional
Settings: not given
Procedure, shortened: as §2

Structure (SMILES)	inhibition zone (IZ)
COC(=O)[C@H](C)NC(=O)[C@@H]1CCCN1C(=O)c1cc(-c2nc3ccc([N+](=O)[O-])cc3[nH]2)ccc1O	12 mm
COC(=O)[C@H](Cc1ccccc1)NC(=O)[C@@H]1CCCN1C(=O)[C@@H]1CCCN1C(=O)c1ccc(-c2nc3cc(C)c(C)cc3[nH]2)cc1	9 mm

System: Candida albicans
Test: Antifungal activity against Candida albicans MUCC 29 after 48 hrs by tube dilution method
Type: functional
Settings: not given
Procedure, shortened: as §5

Structure (SMILES)	MIC
COC(=O)[C@H](C)NC(=O)[C@@H]1CCCN1C(=O)c1cc(-c2nc3ccc([N+](=O)[O-])cc3[nH]2)ccc1O	6 µg/mL (≈ 12.5 µM)
COC(=O)[C@H](Cc1ccccc1)NC(=O)[C@@H]1CCCN1C(=O)[C@@H]1CCCN1C(=O)c1ccc(-c2nc3cc(C)c(C)cc3[nH]2)cc1	6 µg/mL (≈ 9.65 µM)

System: Eudrilus
Test: Anthelmintic activity against Eudrilus sp. assessed as mean death time
Type: functional
Settings: not given
Procedure, shortened: as §4

Structure (SMILES)	Time
COC(=O)[C@H](C)NC(=O)[C@@H]1CCCN1C(=O)c1cc(-c2nc3ccc([N+](=O)[O-])cc3[nH]2)ccc1O	35.82 min
COC(=O)[C@H](Cc1ccccc1)NC(=O)[C@@H]1CCCN1C(=O)[C@@H]1CCCN1C(=O)c1ccc(-c2nc3cc(C)c(C)cc3[nH]2)cc1	53.34 min

System: Pseudomonas aeruginosa
Test: Antibacterial activity against Pseudomonas aeruginosa NCIM 2034 after 18 hrs by disc diffusion method
Type: functional
Settings: not given
Procedure, shortened: as §1

Structure (SMILES)	inhibition zone (IZ)
COC(=O)[C@H](C)NC(=O)[C@@H]1CCCN1C(=O)c1cc(-c2nc3ccc([N+](=O)[O-])cc3[nH]2)ccc1O	28 mm
COC(=O)[C@H](Cc1ccccc1)NC(=O)[C@@H]1CCCN1C(=O)[C@@H]1CCCN1C(=O)c1ccc(-c2nc3cc(C)c(C)cc3[nH]2)cc1	20 mm

System: Bacillus subtilis
Test: Antibacterial activity against Bacillus subtilis NCIM 2063 after 18 hrs by tube dilution method
Type: functional
Settings: NCIM 2063, 18 h
Procedure, shortened: as §3

Structure (SMILES)	MIC
COC(=O)[C@H](C)NC(=O)[C@@H]1CCCN1C(=O)c1cc(-c2nc3ccc([N+](=O)[O-])cc3[nH]2)ccc1O	12.5 µg/mL (≈ 26 µM)
COC(=O)[C@H](Cc1ccccc1)NC(=O)[C@@H]1CCCN1C(=O)[C@@H]1CCCN1C(=O)c1ccc(-c2nc3cc(C)c(C)cc3[nH]2)cc1	12.5 µg/mL (≈ 20.1 µM)

System: Bacillus subtilis
Test: Antibacterial activity against Bacillus subtilis NCIM 2063 after 18 hrs by disc diffusion method
Type: functional
Settings: not given
Procedure, shortened: as §1

Structure (SMILES)	inhibition zone (IZ)
COC(=O)[C@H](C)NC(=O)[C@@H]1CCCN1C(=O)c1cc(-c2nc3ccc([N+](=O)[O-])cc3[nH]2)ccc1O	13 mm
COC(=O)[C@H](Cc1ccccc1)NC(=O)[C@@H]1CCCN1C(=O)[C@@H]1CCCN1C(=O)c1ccc(-c2nc3cc(C)c(C)cc3[nH]2)cc1	13 mm
